Laboratory results taken from ChEMBL document CHEMBL5030531, “Synthetic Glycolipids as Molecular Vaccine Adjuvants: Mechanism of Action in Human Cells and In Vivo Activity” (J Med Chem, 2021).
Active and inactive are the calls of the source. The rule behind the calls is not given here.

Assays:
[1] = biological target: Nuclear factor NF-kappa-B complex (Homo sapiens) (UniProt Q00653+P19838+Q04206); experiment: Activation of NF-kappaB in LPS-stimulated HEK-Blue hTLR4 cells assessed as increase in release of SEAP reporter protein level at 0.1 to 25 uM incubated for 18 hrs by QUANTI-blue assay; format: cell-based; conditions: dose 0.1-25 µM
Sequence of Nuclear factor NF-kappa-B complex (Homo sapiens) (P19838 whole entry, looked up): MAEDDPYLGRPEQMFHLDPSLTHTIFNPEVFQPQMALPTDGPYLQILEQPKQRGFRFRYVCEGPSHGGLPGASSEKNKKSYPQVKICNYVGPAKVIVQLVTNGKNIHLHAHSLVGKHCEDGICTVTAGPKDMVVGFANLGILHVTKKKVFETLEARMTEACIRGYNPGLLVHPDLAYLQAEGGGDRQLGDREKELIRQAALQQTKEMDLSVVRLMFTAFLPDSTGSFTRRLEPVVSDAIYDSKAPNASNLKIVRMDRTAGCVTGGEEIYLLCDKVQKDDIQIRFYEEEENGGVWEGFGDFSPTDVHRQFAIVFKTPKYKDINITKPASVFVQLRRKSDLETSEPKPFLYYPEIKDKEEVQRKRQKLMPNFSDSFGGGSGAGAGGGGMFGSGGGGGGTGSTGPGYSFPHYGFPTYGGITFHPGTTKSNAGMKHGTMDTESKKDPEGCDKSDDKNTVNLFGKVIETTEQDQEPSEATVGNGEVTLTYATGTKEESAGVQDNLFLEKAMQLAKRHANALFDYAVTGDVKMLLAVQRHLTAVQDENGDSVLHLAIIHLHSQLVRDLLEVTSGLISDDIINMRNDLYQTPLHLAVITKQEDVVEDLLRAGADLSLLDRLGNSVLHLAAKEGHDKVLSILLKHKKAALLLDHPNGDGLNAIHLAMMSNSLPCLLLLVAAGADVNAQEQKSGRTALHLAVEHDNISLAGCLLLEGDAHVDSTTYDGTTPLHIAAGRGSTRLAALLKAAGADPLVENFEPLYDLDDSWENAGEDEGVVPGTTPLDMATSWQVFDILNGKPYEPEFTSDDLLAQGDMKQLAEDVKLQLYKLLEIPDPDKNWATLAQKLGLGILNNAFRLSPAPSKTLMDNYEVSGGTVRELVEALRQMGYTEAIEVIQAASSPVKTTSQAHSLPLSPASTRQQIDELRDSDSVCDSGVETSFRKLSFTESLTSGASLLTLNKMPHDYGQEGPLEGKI
Sequence of Nuclear factor NF-kappa-B complex (Homo sapiens) (Q00653 whole entry, looked up): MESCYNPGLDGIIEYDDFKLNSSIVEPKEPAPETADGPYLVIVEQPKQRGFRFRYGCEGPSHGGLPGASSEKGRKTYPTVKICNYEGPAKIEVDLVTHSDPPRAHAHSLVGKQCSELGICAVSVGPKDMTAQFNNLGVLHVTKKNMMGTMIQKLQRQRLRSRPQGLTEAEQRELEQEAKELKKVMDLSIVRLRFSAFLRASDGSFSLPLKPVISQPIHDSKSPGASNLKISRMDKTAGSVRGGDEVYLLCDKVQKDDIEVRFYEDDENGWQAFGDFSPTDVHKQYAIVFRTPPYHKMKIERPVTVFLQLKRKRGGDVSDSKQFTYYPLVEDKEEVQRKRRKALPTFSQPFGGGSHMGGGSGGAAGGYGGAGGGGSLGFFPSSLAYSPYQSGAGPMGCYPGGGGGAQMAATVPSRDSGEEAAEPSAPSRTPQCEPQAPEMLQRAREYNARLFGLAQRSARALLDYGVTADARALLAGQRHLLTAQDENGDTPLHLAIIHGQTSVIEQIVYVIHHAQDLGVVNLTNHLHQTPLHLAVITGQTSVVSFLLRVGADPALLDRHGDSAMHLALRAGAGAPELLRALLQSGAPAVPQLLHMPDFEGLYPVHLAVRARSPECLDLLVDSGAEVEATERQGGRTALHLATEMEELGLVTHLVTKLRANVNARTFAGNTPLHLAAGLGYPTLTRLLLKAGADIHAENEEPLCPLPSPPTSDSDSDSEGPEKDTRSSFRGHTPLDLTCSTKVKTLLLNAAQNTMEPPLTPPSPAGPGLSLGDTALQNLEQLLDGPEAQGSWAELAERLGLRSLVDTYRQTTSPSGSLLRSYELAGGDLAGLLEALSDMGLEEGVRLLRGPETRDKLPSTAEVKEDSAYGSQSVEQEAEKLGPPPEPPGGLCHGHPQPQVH
Sequence of Nuclear factor NF-kappa-B complex (Homo sapiens) (Q04206 whole entry, looked up): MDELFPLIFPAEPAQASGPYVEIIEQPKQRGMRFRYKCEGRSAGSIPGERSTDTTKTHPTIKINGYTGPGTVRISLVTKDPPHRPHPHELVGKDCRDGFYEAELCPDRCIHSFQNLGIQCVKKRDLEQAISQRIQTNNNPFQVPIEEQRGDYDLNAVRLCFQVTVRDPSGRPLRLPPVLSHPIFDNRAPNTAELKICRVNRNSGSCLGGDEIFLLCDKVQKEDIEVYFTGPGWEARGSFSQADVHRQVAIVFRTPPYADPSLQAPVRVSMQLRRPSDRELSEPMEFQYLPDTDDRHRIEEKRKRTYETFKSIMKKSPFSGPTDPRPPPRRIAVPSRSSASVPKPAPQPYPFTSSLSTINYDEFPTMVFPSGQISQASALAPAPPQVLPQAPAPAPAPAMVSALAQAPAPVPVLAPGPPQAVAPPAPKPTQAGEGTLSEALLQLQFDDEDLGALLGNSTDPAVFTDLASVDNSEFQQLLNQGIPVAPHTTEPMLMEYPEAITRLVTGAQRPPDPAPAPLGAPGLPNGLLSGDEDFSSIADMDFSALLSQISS
Outline: (§1)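 HEK-Blue hTLR4 cells (HEK293 with CD14, TLR4, MD-2 and NF-κB/AP-1-driven SEAP) in DMEM/10% FBS, seeded overnight (37 °C, 5% CO2), washed, then exposed to compound 0.1–25 μM in fresh medium for 18 h. SEAP in supernatant read with QUANTI-Blue substrate (0.5–4 h, RT) at OD 630 nm. Normalized to 100 ng/mL S. minnesota smooth LPS; mean percentage of three independent experiments.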

HEK-Blue hTLR4 = experiment: Activation of AP-1 in LPS-stimulated HEK-Blue hTLR4 cells assessed as increase in release of SEAP reporter protein level at 0.1 to 25 uM incubated for 18 hrs by QUANTI-blue assay; format: cell-based; conditions: Homo sapiens, dose 0.1-25 µM; outline: as §1
[2] = biological target: Toll-like receptor 4 (Homo sapiens) (UniProt O00206); experiment: Antagonist activity at human TLR4 in LPS-stimulated HEK-Blue hTLR4 cells assessed as inhibition of LPS-induced SEAP production at 0.1 to 25 uM incubated for 18 hrs by QUANTI-blue assay; conditions: dose 0.1-25 µM
Sequence of Toll-like receptor 4 (Homo sapiens) (O00206 whole entry): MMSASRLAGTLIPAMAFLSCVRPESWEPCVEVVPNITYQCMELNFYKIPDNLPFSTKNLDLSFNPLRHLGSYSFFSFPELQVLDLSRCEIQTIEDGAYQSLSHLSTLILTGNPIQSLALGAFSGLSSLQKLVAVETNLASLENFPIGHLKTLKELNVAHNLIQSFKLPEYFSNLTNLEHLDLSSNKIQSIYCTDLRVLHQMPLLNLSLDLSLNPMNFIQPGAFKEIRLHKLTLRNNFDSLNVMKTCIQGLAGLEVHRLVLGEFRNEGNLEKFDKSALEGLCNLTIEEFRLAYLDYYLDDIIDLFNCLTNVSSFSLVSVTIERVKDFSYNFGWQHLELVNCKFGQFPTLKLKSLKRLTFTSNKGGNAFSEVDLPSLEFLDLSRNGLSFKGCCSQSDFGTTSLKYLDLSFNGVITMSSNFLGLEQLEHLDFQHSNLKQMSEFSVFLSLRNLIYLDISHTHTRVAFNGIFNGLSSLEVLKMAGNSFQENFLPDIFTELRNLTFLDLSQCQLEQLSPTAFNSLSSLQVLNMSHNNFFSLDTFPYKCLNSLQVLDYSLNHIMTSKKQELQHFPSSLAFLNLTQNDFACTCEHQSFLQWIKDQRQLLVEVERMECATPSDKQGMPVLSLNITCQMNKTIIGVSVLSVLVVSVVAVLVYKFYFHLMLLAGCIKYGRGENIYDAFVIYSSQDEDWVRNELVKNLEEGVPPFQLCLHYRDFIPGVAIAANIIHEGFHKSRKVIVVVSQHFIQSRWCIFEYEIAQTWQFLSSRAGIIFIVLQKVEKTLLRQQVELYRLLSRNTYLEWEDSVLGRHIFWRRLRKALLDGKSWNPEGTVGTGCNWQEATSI

Activity [1]: inactive | Activity [2]: inactive
Compound: CCCCCCCCCCCCCC(=O)N[C@H]1[C@@H](OP(=O)(O)O)O[C@H](COP(=O)(O)O)[C@@H](OC(=O)CCCCCCCCCCCCC)[C@@H]1OC(=O)CCCCCCCCCCCCC
Activity (HEK-Blue hTLR4): inactive
